Assay results as given in ChEMBL document CHEMBL1141070, “Synthesis and biological activity of flurbiprofen analogues as selective inhibitors of beta-amyloid(1)(-)(42) secretion” (J Med Chem, 2005).

Experiments:
[1] = biological target: T1, Amyloid-beta precursor protein (Homo sapiens, UniProt P05067); test: Inhibitory concentration against beta-amyloid-42 (Abeta42) secretion was evaluated in human neuroglioma cells (H4-APP695NL); format: functional, cell-based
Procedure, shortened: (§1)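 H4-APP695NL human neuroglioma cells (APP695 Swedish K595N/M596L) seeded at 2 × 10^5/well and grown 24 h to confluence. Increasing compound concentrations added overnight; DMSO 1% as vehicle. Supernatant Aβ42 or Aβ40 measured by electrochemiluminescence immunoassay: biotinylated 4G8 plus C-terminus-specific rabbit antibodies, captured on streptavidin beads.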
Target sequence in this assay (P05067 18-770 limits assumed): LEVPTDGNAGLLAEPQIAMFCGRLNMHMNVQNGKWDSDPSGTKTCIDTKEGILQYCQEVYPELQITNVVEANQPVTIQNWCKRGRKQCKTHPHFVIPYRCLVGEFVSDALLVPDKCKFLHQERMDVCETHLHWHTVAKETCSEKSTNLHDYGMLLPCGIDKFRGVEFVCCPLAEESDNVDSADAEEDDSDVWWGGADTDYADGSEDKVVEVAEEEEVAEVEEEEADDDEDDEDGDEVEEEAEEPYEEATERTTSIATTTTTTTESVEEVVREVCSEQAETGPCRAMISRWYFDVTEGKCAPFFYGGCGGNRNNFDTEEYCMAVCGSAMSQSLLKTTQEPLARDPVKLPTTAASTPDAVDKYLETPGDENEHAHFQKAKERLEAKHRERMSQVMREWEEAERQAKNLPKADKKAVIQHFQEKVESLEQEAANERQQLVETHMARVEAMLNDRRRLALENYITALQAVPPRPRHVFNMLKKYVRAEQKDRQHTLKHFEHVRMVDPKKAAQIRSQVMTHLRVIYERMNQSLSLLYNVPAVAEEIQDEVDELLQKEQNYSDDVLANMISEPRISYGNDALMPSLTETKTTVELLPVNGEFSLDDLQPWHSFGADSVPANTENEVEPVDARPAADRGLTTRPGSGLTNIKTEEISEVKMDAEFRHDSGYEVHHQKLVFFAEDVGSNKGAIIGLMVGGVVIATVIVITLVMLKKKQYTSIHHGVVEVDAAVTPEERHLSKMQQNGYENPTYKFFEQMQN

[2] = Intestinal drug absorption was estimated in vitro using human colon adenocarcinoma (Caco-2) cell monolayers; format: ADME
Procedure, shortened: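 Caco-2 monolayers on polycarbonate Transwell inserts, 2 h at 37 °C. Apical and basolateral solutions analysed by LC-MS/MS (SRM). Papp = Cb·Vb/(C0·A·t).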

[3] = biological target: T2, Prostaglandin G/H synthase 1 (Rattus norvegicus) (UniProt Q63921); test: Percent inhibition against cyclooxygenase-1 at 100 uM in rat blood
T2 sequence (whole entry): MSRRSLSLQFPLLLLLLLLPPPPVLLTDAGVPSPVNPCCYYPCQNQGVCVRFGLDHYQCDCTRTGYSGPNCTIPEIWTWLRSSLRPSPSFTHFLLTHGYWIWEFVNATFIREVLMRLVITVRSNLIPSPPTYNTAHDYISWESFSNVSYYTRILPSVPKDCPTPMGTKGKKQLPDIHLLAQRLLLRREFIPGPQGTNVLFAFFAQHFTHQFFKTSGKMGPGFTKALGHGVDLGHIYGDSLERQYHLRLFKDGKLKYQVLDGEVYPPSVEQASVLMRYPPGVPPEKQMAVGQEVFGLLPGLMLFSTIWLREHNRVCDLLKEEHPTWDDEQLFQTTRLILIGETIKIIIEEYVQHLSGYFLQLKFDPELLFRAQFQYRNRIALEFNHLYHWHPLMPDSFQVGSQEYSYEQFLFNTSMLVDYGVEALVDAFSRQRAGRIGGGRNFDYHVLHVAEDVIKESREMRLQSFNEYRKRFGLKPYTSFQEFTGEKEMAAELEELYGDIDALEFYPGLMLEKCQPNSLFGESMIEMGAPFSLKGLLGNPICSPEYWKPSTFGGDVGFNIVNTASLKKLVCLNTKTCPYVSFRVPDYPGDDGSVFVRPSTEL
Procedure, shortened: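 Fresh rat whole blood preincubated 1 h at 37 °C with compound (100 μM) or DMSO (0.3% final). Stimulated 30 min with A23187 calcium ionophore; plasma thromboxane B2 measured by radioimmunoassay.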

CYP2C19 = CYP2C19 (Homo sapiens, UniProt P33261); test: Interaction with human cytochrome P450 isoform 2C19 expressed in baculovirus-insect cells at 100 uM; format: ADME
CYP2C19, sequence (P33261 whole entry, canonical isoform): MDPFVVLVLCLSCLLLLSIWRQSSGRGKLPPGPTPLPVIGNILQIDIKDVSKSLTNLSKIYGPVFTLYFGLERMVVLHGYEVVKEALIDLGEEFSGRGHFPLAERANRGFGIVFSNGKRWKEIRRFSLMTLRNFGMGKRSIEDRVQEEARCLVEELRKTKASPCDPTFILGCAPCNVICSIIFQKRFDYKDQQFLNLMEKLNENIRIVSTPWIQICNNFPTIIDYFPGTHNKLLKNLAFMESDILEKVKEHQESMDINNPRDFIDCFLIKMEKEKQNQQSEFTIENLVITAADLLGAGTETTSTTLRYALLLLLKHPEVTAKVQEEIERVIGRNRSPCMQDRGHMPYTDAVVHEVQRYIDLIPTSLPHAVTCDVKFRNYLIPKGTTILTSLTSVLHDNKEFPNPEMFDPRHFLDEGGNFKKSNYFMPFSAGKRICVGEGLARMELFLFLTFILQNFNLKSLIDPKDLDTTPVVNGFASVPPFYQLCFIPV
Procedure, shortened: (§2)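 Microsomes from baculovirus-insect cells expressing human CYP1A2, 2C9, 2C19, 2D6 or 3A4. Compound serially diluted with an NADPH-regenerating mix (16.3 μM NADP+, 0.83 mM glucose-6-phosphate, 0.83 mM MgCl2, 0.4 U/mL G6PDH). Pre-warmed 10 min at 37 °C, then isoform-specific substrate added in 0.35 M potassium phosphate pH 7.4. Fluorometric read-out; IC50 by nonlinear regression.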

[4] = biological target: T1, Amyloid-beta precursor protein; conditions: at 100 µM
Target sequence in this assay (P05067 whole entry): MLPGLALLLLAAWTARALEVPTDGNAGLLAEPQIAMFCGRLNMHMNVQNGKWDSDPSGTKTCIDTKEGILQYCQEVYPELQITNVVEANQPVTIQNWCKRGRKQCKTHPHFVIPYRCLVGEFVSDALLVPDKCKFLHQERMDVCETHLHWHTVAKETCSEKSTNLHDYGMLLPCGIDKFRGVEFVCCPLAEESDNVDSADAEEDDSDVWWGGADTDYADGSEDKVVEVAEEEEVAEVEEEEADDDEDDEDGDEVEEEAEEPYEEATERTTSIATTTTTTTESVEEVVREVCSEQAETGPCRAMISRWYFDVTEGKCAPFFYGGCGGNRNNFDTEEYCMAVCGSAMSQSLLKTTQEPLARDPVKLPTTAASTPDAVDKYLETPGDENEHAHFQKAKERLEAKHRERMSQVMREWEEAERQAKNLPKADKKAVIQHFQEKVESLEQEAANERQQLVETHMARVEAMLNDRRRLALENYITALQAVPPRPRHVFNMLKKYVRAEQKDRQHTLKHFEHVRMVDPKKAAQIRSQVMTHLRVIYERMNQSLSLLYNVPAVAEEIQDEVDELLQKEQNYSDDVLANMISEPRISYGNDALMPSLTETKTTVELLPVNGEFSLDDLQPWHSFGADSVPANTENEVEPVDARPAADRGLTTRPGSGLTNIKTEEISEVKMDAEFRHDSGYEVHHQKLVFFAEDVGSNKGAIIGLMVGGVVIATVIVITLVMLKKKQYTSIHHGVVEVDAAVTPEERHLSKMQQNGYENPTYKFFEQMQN

Cytochrome P450 2C19 = Cytochrome P450 2C19 (Homo sapiens, UniProt P33261); test: Interaction with human cytochrome P450 isoform 2C19 expressed in baculovirus-insect cells; format: ADME; procedure, shortened: as §2
Cytochrome P450 2C19, sequence (P33261 whole entry, canonical isoform): as the sequence (P33261 whole entry, canonical isoform) above

Cytochrome P450 2C9 = Cytochrome P450 2C9 (Homo sapiens, UniProt P11712); test: Interaction with human cytochrome P450 isoform 2C9 expressed in baculovirus-insect cells; format: ADME; procedure, shortened: as §2
Cytochrome P450 2C9, sequence (P11712 whole entry, canonical isoform): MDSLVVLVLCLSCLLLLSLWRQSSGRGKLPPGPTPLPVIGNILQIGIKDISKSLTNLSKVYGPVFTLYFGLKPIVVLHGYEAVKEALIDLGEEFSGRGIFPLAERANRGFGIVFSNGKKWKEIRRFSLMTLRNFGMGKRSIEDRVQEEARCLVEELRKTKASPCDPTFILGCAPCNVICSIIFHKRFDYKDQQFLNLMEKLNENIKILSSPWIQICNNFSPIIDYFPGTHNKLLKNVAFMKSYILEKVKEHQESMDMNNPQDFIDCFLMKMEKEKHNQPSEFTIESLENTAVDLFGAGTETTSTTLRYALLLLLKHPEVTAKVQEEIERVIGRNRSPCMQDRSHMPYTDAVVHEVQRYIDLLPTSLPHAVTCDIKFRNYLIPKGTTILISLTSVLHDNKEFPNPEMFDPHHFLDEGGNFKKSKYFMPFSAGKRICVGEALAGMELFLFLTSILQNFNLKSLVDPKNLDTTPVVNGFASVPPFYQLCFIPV

Cytochrome P450 3A4 = Cytochrome P450 3A4 (Homo sapiens, UniProt P08684); test: Interaction with human cytochrome P450 isoform 3A4 expressed in baculovirus-insect cells; format: ADME
Cytochrome P450 3A4, sequence (P08684 whole entry, canonical isoform): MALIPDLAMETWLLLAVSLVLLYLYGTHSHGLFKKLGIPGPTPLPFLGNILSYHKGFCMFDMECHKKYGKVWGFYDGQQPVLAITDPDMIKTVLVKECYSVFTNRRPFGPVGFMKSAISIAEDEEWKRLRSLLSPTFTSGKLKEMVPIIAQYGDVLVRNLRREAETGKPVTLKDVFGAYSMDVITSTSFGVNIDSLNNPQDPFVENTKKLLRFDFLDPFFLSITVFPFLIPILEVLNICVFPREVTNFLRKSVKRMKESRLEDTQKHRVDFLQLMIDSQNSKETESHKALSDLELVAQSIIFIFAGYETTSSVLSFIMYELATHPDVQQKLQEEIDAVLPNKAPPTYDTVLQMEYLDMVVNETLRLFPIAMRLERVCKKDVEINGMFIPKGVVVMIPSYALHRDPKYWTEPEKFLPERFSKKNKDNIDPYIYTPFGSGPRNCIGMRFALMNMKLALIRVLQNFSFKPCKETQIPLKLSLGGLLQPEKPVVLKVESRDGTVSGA
Procedure, shortened: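 Supersome microsomes from baculovirus-insect cells expressing human CYP1A2, 2C9, 2C19, 2D6 or 3A4 were used with isoform-specific fluorogenic substrates. Compounds were serially diluted with an NADP⁺/glucose-6-phosphate regenerating system in 0.35 M potassium phosphate, pH 7.4. Plates were prewarmed 10 min at 37 °C, reactions stopped with acetonitrile/Tris, and fluorescence read. IC50 was obtained by nonlinear regression.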

[5] = biological target: T1, Amyloid-beta precursor protein; test: Concentration required to inhibit A beta 40 peptide 100 um
Target sequence in this assay (P05067 whole entry): as the sequence (P05067 whole entry) above

[6] = In vivo steady state metabolic clearance of the compound; conditions: rat
[7] = Concentration ratio in cerebrospinal fluid and plasma; below lower limit of quantitation; conditions: rat
[8] = Concentration ratio in cerebrospinal fluid and plasma; conditions: rat
CYP1A2 = biological target: T3, CYP1A2 (Homo sapiens, UniProt P05177); test: Interaction with human cytochrome P450 isoform 1A2 expressed in baculovirus-insect cells at 100 uM; format: ADME; procedure, shortened: as §2
T3 sequence (P05177 whole entry): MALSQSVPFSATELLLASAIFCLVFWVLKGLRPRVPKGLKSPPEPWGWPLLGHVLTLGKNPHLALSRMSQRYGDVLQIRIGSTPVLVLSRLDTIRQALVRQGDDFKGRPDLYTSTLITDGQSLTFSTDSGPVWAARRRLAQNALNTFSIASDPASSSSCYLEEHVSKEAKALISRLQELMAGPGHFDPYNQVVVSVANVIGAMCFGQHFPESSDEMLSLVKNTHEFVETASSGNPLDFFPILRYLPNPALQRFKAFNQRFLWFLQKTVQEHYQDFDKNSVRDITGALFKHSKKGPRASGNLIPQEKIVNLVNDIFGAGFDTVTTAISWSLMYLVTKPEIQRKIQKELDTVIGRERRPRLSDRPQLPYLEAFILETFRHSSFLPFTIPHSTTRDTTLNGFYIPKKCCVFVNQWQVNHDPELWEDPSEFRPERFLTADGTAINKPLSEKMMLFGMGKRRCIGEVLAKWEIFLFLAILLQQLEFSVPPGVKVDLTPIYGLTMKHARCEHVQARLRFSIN

CYP2D6 = CYP2D6 (Homo sapiens, UniProt P10635); test: Interaction with human cytochrome P450 isoform 2D6 expressed in baculovirus-insect cells at 100 uM; format: ADME; procedure, shortened: as §2
CYP2D6, sequence (P10635 whole entry, canonical isoform): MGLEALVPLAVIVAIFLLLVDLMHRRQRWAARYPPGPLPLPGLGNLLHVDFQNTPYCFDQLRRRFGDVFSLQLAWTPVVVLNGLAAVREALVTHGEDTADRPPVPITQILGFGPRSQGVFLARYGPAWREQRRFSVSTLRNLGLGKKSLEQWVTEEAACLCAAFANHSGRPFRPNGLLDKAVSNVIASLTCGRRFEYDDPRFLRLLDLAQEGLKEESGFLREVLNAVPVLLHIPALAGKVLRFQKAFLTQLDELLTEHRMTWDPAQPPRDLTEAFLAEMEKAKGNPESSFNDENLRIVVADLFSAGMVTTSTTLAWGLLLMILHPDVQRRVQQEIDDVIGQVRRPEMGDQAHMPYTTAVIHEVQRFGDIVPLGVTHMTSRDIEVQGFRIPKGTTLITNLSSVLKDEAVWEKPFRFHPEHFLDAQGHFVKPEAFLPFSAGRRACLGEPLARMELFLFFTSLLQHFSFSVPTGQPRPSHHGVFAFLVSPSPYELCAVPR

CYP2C9 = CYP2C9 (Homo sapiens, UniProt P11712); test: Interaction with human cytochrome P450 isoform 2C9 expressed in baculovirus-insect cells at 100 uM; format: ADME; procedure, shortened: as §2
CYP2C9, sequence (P11712 whole entry, canonical isoform): as the sequence (P11712 whole entry, canonical isoform) above

CYP3A4 = CYP3A4 (Homo sapiens, UniProt P08684); test: Interaction with human cytochrome P450 isoform 3A4 expressed in baculovirus-insect cells at 100 uM; format: ADME; procedure, shortened: as §2
CYP3A4, sequence (P08684 whole entry, canonical isoform): as the sequence (P08684 whole entry, canonical isoform) above

[9] = biological target: T1, Amyloid-beta precursor protein; test: (§3) Concentration required to inhibit A beta 40 peptide 100 uM; procedure, shortened: as §1
Target sequence in this assay (P05067 whole entry): as the sequence (P05067 whole entry) above

[10] = biological target: T1, Amyloid-beta precursor protein; test: as §3; remark: listed apart in the source
Target sequence in this assay (P05067 whole entry): as above

Structure (SMILES)	IC50 [1] [µM]	Papp [2] [×10⁻⁶ cm/s]	inhibition [3] [%]	inhibition [4] [%]	Clearance [6] [mL/h]	Ratio [8] [%]	other results
CC(C(=O)O)c1ccc(-c2ccc(Cl)c(Cl)c2)c(F)c1 (stereo unspecified)	75	> 5	78	87			inhibition at 100 µM (CYP2C19): > 50%
Cc1ccc(-c2ccc(C(C)C(=O)O)cc2F)cc1 (stereo unspecified)				44			
COc1ccc(-c2ccc(C(C)C(=O)O)cc2F)cc1 (stereo unspecified)	67	> 5		67			IC50 (Cytochrome P450 2C19): 87 µM
CC(C)(C(=O)O)c1ccc(-c2ccc(C3CCCCC3)cc2)c(F)c1			12	77			IC50 (Cytochrome P450 2C9): 28 µM; IC50 (Cytochrome P450 3A4): 59 µM; inhibition [5]: 47%
O=C(O)C1(c2ccc(-c3ccc(C4CCOCC4)cc3)c(F)c2)CC1				52	39		Ratio [7]: Below LLOQ
CC(C(=O)O)c1ccc(-c2ccc(C(F)(F)F)cc2)cc1C(F)(F)F (stereo unspecified)				57			
O=C(O)C1(c2ccc(-c3csc4ccccc34)c(F)c2)CC1	96.3	> 5	< 1	49	113.6	2.6	IC50 (Cytochrome P450 2C9): 19 µM
CC(C(=O)NS(C)(=O)=O)c1ccc(-c2ccc(C(F)(F)F)cc2)c(F)c1 (stereo unspecified)				34	3.1	1.7	inhibition at 100 µM (CYP1A2): > 50%; inhibition at 100 µM (CYP2D6): > 50%; inhibition at 100 µM (CYP2C9): > 50%; inhibition at 100 µM (CYP3A4): > 50%; inhibition at 100 µM (CYP2C19): > 50%
CC(C)(C(=O)O)c1ccc(-c2ccc(C(F)(F)F)cc2)c(F)c1	70.6			58			
CC(C(=O)O)c1ccc(-c2cccc(Cl)c2)c(F)c1 (stereo unspecified)				58			
CC(C(N)=O)c1ccc(-c2cc(Cl)cc(Cl)c2)c(F)c1 (stereo unspecified)	64			70	193	19	IC50 [9]: 12 µM
CC(C(=O)O)c1ccc(-c2ccc(O)cc2)c(F)c1 (stereo unspecified)				27			
O=C(O)C1(c2ccc(-c3ccccc3)c(F)c2)CC1		> 5	26	40	9.8	2.3	IC50 (Cytochrome P450 2C9): 83 µM
O=C(O)C1(c2ccc(-c3ccc(-c4ccc(F)cc4)c(F)c3)c(F)c2)CC1	57.9	< 1	18	75	8.1	1.8	IC50 (Cytochrome P450 2C9): 7 µM; IC50 (Cytochrome P450 3A4): 38 µM; IC50 (Cytochrome P450 2C19): 46 µM; inhibition [10]: 32%
CC(C(=O)O)c1ccc(-c2ccncc2)c(F)c1 (stereo unspecified)				11			
CC(c1ccc(-c2ccc(C(F)(F)F)cc2)c(F)c1)c1noc(O)n1 (stereo unspecified)				46	5.3	2.1	inhibition at 100 µM (CYP2C9): > 50%; inhibition at 100 µM (CYP3A4): > 50%; inhibition at 100 µM (CYP2C19): > 50%
